# Experimental data: PMC4642222 (Biochemistry, 2015)
# Entries after “also recorded” stand apart in the source; their conditions may differ. Where no end group is shown, it is not given here.
# What was measured:
# MAS = assay: Filamin A phosphorylation in HEK-MAS cells; assay type: cell-based, human
# How it was run: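 HEK293 cells with doxycycline-inducible (100 ng/mL) myc-tagged MAS were induced 24 h with or without MAS inverse agonist (10 μM), then serum-starved 2 h with inverse agonist or H-89 (10 μM each). They were then treated 1 h with MAS agonist (10 μM) plus H-89; uninduced cells served as controls. Lysates were Western-blotted for pS2152-FLNa, FLNa and GAPDH, and pFLNa/FLNa was given as fold over uninduced. Mean ± SEM, N = 3, unpaired t test.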
# FLNa = conditions: cited from earlier work
# [1] = target: Filamin A Ig21 (Homo sapiens) (UniProt P21333); conditions: cited from earlier work
# Filamin A (Homo sapiens) = Filamin A (Homo sapiens) (UniProt P21333); conditions: cited from earlier work
# AT1R = assay: Filamin A phosphorylation in HEK-AT1R cells; assay type: cell-based, rat; conditions: serum starved 2 h, AngII 1 μM for 1 h, mean of N = 2
# How it was run: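 HEK293 cells stably expressing HA-tagged rat AT1R were grown to 80–90% confluency and serum-starved 2 h. They were pretreated 30 min with vehicle or candesartan (10 μM), then given vehicle or AngII (1 μM) for 1 h. About 25 μg of M-PER lysate (protease and phosphatase inhibitors) was run on 4–12% SDS-PAGE. Blots were probed for pS2152-FLNa, FLNa and GAPDH by near-IR fluorescence. pFLNa/FLNa was expressed as fold over untreated; mean ± SEM, N = 2, unpaired t test.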
# [2] = Peptide solubility in ITC buffer; assay type: physicochemical; conditions: 25 mM sodium phosphate (pH 6.4), 5 mM NaCl, 1 mM DTT
# FLNa Ig21 [3] = target: T1, FLNa Ig21 (Homo sapiens, UniProt P21333); assay: 15N HSQC NMR binding to FLNa Ig21; conditions: 15N-labeled Ig21, Bruker Avance 600 MHz, 30 °C; D3R peptide at 2-fold excess
# T1 sequence (P21333 2236-2329 limits assumed): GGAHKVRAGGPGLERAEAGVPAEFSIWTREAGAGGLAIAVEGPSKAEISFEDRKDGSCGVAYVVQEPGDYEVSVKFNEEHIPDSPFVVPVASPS
# FLNa Ig21 [4] = target: T1, FLNa Ig21; assay: Isothermal titration calorimetry; assay type: binding; conditions: FLNa Ig21, 25 mM sodium phosphate (pH 6.4), 30 °C
# FLNa Ig19 = assay: 15N HSQC NMR binding to FLNa Ig19; parameters: species or system human; conditions: 15N-labeled Ig19, Bruker Avance 600 MHz, 30 °C; 2-fold excess of peptide
# [5] = target: Human Filamin A immunoglobulin domain Ig21 (human); assay: ITC
# Sequence of Filamin A (Homo sapiens) (P21333 2-2647): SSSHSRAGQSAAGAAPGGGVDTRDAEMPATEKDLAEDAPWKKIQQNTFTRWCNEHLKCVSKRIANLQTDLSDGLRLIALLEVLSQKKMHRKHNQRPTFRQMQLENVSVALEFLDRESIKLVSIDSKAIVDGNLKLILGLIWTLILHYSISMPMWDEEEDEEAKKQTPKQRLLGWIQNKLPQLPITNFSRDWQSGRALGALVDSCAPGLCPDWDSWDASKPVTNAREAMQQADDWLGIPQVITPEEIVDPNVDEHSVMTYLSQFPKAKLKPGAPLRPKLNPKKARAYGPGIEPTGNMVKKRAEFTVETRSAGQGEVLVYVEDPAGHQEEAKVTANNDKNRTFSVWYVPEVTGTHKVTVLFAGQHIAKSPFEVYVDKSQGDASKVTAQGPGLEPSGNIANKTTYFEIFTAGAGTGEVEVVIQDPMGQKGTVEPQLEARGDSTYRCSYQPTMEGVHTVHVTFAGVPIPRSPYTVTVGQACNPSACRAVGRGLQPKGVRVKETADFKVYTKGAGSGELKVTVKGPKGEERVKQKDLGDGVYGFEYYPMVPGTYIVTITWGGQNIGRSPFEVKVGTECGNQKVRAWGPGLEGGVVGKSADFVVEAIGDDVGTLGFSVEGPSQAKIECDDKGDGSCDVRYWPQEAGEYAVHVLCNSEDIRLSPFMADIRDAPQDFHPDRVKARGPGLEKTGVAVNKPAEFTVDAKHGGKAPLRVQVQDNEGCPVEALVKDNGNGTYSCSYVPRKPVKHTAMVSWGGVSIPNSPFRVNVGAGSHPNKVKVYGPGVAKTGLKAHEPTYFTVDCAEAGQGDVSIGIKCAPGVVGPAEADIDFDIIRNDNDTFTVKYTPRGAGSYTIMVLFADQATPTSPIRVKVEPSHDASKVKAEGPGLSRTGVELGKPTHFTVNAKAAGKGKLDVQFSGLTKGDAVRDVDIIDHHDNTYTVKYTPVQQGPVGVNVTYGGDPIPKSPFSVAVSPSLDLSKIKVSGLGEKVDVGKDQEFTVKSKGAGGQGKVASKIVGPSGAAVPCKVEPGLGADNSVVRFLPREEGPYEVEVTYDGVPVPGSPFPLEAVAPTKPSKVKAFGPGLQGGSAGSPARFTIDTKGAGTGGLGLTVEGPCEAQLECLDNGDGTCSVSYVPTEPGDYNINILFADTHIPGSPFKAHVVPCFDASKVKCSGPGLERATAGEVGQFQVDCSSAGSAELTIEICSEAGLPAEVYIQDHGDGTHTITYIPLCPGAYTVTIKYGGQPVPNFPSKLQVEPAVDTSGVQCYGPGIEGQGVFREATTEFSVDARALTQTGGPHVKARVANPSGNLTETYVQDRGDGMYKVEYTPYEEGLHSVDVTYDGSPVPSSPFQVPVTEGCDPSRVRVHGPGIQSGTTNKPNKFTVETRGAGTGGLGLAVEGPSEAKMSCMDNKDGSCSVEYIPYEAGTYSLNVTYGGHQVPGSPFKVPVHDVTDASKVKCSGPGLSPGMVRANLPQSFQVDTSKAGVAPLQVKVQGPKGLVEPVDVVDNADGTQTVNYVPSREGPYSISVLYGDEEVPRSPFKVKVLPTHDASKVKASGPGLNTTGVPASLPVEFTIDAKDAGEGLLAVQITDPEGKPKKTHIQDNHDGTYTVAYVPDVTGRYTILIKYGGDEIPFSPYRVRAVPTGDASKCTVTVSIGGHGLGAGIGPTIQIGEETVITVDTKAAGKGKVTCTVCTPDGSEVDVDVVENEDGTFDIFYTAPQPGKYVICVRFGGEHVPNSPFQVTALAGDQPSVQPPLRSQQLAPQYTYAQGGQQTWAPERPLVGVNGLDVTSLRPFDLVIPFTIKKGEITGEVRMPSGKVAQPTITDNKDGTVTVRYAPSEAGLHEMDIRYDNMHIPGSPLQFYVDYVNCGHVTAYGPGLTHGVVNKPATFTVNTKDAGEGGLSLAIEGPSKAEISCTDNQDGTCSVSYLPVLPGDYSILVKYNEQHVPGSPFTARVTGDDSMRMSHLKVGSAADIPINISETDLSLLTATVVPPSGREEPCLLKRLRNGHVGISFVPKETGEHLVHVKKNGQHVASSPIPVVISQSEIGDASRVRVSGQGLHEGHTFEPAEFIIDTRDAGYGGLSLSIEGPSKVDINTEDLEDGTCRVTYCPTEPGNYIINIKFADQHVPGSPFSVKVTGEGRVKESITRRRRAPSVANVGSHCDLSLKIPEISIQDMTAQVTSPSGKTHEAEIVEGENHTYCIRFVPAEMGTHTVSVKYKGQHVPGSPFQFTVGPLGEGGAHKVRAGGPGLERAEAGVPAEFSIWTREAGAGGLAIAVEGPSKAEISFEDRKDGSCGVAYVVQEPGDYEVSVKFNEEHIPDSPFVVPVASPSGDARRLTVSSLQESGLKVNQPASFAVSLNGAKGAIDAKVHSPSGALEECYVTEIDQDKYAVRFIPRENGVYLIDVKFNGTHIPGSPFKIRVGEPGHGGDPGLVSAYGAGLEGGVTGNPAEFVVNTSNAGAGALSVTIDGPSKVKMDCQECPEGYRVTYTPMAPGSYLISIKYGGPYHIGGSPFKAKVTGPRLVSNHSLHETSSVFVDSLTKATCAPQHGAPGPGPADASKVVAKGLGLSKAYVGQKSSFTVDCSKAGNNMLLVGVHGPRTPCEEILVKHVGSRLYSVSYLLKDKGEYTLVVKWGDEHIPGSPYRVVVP
molecule,measurement,setting,value
O=S(=O)(NCCNC/C=C/c1ccc(Br)cc1)c1cccc2cnccc12 [H-89],inhibition of the increase in pFLNa in MAS-expressing cells,"MAS; H-89 10 μM, Discussion statement",60%
lysophosphatidic acid,level of FLNa phosphorylation,FLNa,increase the level of FLNa phosphorylation
β7 integrin C-terminal peptide Ct (from UniProt P26010),Kd,[1],40000 nM
GPIbα (from UniProt P07359),Kd,Filamin A (Homo sapiens),100 nM
"angiotensin II (DRVYIHPF; Angiotensin-2; UniProt P01019 25-32, looked up) [AngII]","filamin phosphorylation, increase (pFLNa/FLNa)",AT1R,5 fold
KGHTFRSSLSVRLLKFSR [α1D-AR],solubility of peptide (in words),[2],limited
C=CCCN1CCC2(CC1)CN(C(=O)c1c(F)cccc1F)c1ccc(Cl)cc12 [AR-inverse agonist],FLNa phosphorylation induced by constitutive activity of MAS,"MAS; 10 μM AR-inverse agonist during induction (24 h) and serum starvation (2 h), N = 3",abolished constitutive FLNa phosphorylation
VRKLSNGRLSTSLKLGPLQPRGV [D3R],HSQC spectral changes / binding to FLNa Ig21,FLNa Ig21 [3],binds FLNa Ig19 and Ig21
same,affinity for Ig21 by ITC (in words),FLNa Ig21 [4],could not be assessed accurately by ITC because of its lower affinity; also recorded: binds with a lower affinity
same,HSQC spectral changes / binding to FLNa Ig19,FLNa Ig19,binds FLNa Ig19 and Ig21
LGKKFKRYFLQLLKYIPPKA [AT1R filamin binding motif (FBM) peptide],Kd,[5],800 nM
KKKRFKESLKVVLTRAFK [MAS filamin binding motif (FBM) peptide],Kd,[5],300 nM
KGHTFRSSLSVRLLKFSR [α1D-adrenoreceptor (α1D-AR) filamin binding motif (FBM) peptide],Kd,[5],800 nM
